# ERAP1 inh = blocks human ERAP1 aminopeptidase activity; Q9NZ08; recombinant ERAP1, Leu-AMC fluorescence, 60 min; inhibition, % at 10.7 µM; hit rate 0.15% among 340,000; AID 652197;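 active = mean replicate inhibition of at least 30%, or all replicates individually reaching that 30% level; inactive = mean below 30% and not every replicate reaching it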;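 note: 0% = neutral control wells and 100% = L-leucinethiol positive control wells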
# Target sequence (Q9NZ08 whole entry, looked up): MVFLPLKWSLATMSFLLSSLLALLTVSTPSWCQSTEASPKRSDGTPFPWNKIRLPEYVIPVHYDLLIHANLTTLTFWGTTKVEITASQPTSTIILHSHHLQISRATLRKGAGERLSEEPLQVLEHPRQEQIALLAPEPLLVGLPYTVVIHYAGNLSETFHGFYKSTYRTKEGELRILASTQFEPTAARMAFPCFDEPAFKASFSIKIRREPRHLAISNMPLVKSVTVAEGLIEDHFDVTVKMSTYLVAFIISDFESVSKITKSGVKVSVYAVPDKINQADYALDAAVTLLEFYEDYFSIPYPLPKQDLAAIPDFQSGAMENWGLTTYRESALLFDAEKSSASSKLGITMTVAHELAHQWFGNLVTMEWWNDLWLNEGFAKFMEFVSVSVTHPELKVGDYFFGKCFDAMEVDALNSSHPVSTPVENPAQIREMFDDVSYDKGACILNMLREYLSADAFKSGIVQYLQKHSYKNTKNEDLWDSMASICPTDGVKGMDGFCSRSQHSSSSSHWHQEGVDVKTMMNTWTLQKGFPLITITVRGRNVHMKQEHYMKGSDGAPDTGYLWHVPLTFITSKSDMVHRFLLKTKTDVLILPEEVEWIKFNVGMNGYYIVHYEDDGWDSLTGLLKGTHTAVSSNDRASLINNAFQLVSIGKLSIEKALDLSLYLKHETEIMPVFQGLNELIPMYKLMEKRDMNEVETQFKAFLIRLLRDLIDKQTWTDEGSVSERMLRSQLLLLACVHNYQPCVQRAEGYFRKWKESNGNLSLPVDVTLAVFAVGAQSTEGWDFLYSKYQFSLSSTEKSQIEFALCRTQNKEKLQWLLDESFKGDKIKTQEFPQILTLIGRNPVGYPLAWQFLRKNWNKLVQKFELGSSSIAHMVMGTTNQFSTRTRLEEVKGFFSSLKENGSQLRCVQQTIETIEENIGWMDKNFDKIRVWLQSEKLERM
# CaV13 FRET inh = Primary screen for inhibitors of IQ motif and Ca2+-dependent inactivation inhibitor domain binding in CACNA1D, Förster resonance energy transfer in living cells, …; HEK cells, CFP/YFP FRET ICDI-IQ, plate reader, 10 min; percent FRET-ratio fall versus neutral wells; AID 743397; hit rate 0.098% among 340,000; inhibition, % at 12.3 µM;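 active = mean replicate inhibition of at least 30% and at least 1% of replicates passing that level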;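 note: 0% = median of the neutral control wells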
# PvdQ acylase = blocks Pseudomonas aeruginosa PvdQ acylase activity | AID 488965 | purified PvdQ acylase, fluorescence plate reader | inhibition, % at 10 µM | hit rate 0.063% among 340,000; in the data active = inhibition above about 30%, passing the limit was not always enough;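 note: 0% = vehicle neutral wells and 100% = reference inhibitor wells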
# Xi reactivation = activators of X-chromosome reactivation in mouse fibroblasts | XiGFP mouse fibroblasts, % GFP-positive cells imaging, 3 d; cells co-treated with 5-aza-dC sensitizer; scaled so ellipticine positive control = 100% | activation, % at 7.58 µM | hit rate 0.055% among 360,000 | AID 743238;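 active = mean normalized replicate activation at least 10% and every replicate at or above 10%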;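 note: 0% = median of on-plate neutral control wells and 100% = ellipticine 6 µM median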
#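 System: 68-5-11 XiGFP fibroblast line; Timing: 3 days compound exposure; Compound dosing: one concentration, pinned; Benchmarks: positive control ellipticine, 6 µM final; Buffer or medium: DMEM containing 5-aza-dC.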
# Active calls of the source: *; . = not tested or not shown; ! = not active in a repeat. In the library only some 0.27% were active in any assay of this set; here they are far more common.
SMILES,ERAP1 inh,CaV13 FRET inh,PvdQ acylase,Xi reactivation
Cc1ccc(C(=O)Cn2cncn2)cc1,.,-5,-3,16*
Cc1ccccc1OCCC(=O)N(Cc1ccccc1)c1c(N)n(Cc2ccccc2)c(=O)[nH]c1=O,-3,.,3,1
CC(=O)OCCCNc1cc(Sc2nc3ccccc3s2)c2nonc2c1[N+](=O)[O-],.,.,5,.
O=C(c1cccc(F)c1)N1CC[C@@H]2[C@@H](CO)Nc3ccc(C#Cc4ccc(F)cc4)cc3[C@@H]21,1,.,.,.
COc1ccc(-c2nc3ccccc3s2)cc1,-4,-4,67*,0
C[C@@H]1CN([C@@H](C)CO)C(=O)c2cc(Br)cnc2O[C@H]1CN(C)C(=O)C1CCOCC1,0,.,.,1
CO[C@H]1CN(C)C(=O)c2ccc(NC(C)=O)cc2OC[C@H](C)N(Cc2cncnc2)C[C@@H]1C,.,.,.,0
C=CCSc1ncc(-c2ccccc2)cn1,1,3,0,0
COc1ccc2[nH]c3c4c(ccc3c2c1)C(=O)C=CC4=O,-1,-16,-11,12*
COc1ccc(C[C@H]2CN3C(=NC[C@@H]3Cc3ccccc3)N2CCNC(=O)CCC2CCCCC2)cc1,10,65*,-2,0
NC[C@@H]1O[C@H](C23CC4CC(CC(C4)C2)C3)Cc2c1ccc(O)c2O,31*,-6,-10,1
Cc1ccc(-c2cnc3c(c2)C(=O)N([C@H](C)CO)C[C@@H](C)[C@H](CN(C)C(=O)CN(C)C)O3)cc1,.,.,.,0
Cc1cccc(CN(C)C[C@@H]2Oc3ncc(C#Cc4ccccc4)cc3C(=O)N([C@H](C)CO)C[C@@H]2C)c1,0,.,.,15*
Cc1ccc(OCC(=O)Nc2ccc(S(=O)(=O)N(C)C3CCN(C)CC3)cc2)c(C)c1,90*,.,-16,0
COc1ccc2c3c([nH]c2c1)[C@@H](CO)N(C(=O)c1ccncc1)CC31CN(Cc2cccnc2)C1,.,.,.,0
O=C(N[C@H]1CC[C@H](CCNC(=O)C2CC2)O[C@@H]1CO)c1ccncc1,0,.,.,0
Cc1cc(N2CCN(C)CC2)nc2ccc(NC(=S)NCCN3CCc4ccccc4C3)cc12,.,-16,-11,49*
Cn1c(-c2cc3ccc(OC(=O)C(C)(C)C)cc3oc2=O)nc2ccccc21,.,21,6,.
C[C@@H]1CN([C@@H](C)CO)C(=O)c2cc(/C=C/c3ccccc3)cnc2O[C@@H]1CN(C)C(=O)c1ccc2c(c1)OCO2,0,.,.,1
Cc1cc2oc3cc(NCCC4CCCN4C)ccc3c(=O)c2cc1C (stereo not given),-157,77*,-130,0
Cc1nnc(N2C(=O)c3cccc4c([N+](=O)[O-])ccc(c34)C2=O)s1,-1,-20,-8,27*
CCOC(=O)c1ccc(Nc2ncccc2[N+](=O)[O-])cc1,-4,2,44*,0
CN=C1S/C(=C\c2ccc(SC)cc2)C(=O)N1C,0,-3,48*,0
COc1ccc(S(=O)(=O)Nc2ccc3c(c2)C(=O)N([C@@H](C)CO)C[C@@H](C)[C@@H](CN(C)C(=O)Nc2ccccc2)OCCCC[C@@H](C)O3)cc1,.,.,.,0
O=C(C[C@H]1CC[C@H]2[C@@H](COC[C@@H](O)CN2Cc2cccc(F)c2)O1)NCc1cccc(F)c1,-1,.,.,0
SMILES,ERAP1 inh,CaV13 FRET inh,PvdQ acylase,Xi reactivation
C/C=C/c1cnc2c(c1)C(=O)N([C@@H](C)CO)C[C@H](C)[C@@H](CN(C)Cc1ccncc1)O2,0,.,.,-1
Cc1cc(NCCCn2ccnc2)n2nc(-c3ccc(Cl)cc3)cc2n1,2,-2,35*,0
COc1cc2c3nnc(-c4ccccc4)c-3cn(Cc3ccccc3F)c2cc1OC,.,-9,.,97*
CCOC(=O)N1CCN(c2ncc(C(F)(F)F)cc2Cl)CC1,0,-7,7,0
CCCCCCSc1cc(-c2nc3cnccn3c2NCCCC)ccc1OC,-7,.,-18,.
Cn1ccnc1SCC(=O)NC1CCCC1,31*,-7,-6,0
CC(C)=CC[N+]1(C)CCCCC1,-1,-5,-16,0
CCc1nnc(NC(=O)c2ccc(-c3ccccc3F)o2)s1,4,136*,-3,0
Nc1c(C(=O)Nc2ccc(S(=O)(=O)N3CCCC3)cc2)sc2nc3cc4c(cc3cc12)CCC4,.,-3,-5,63*
CCc1cc(=O)oc2cc(OC(=O)CN3C(=O)NC4(CCCC4)C3=O)ccc12,-67,-9,-6,0
Cc1cc(C(=O)Nc2cccc3c2O[C@@H](CN(C)C(=O)Nc2ccc(C(F)(F)F)cc2)[C@H](C)CN([C@H](C)CO)C3=O)n(C)n1,-1,.,.,1
CC(C)NC(=O)N(C)C[C@@H]1Oc2ncccc2C(=O)N(C)C[C@H]1C,.,.,.,0
Oc1ccc(Br)cc1C=Nc1ccc2c3c(cccc13)CC2,-1,-7,-5,105*
O=C(c1cccc([N+](=O)[O-])c1)N1CC2C3C=CC(C3)C2C1 (stereo not given),-3,-5,43*,0
CCc1ccc(N2Cc3ccccc3C2)cc1,0,-2,7,0
C[C@@H](CC#N)CN1CC[C@H](C(C)(C)C)CCC1=O,2,34*,8,0
CC(C)NC(=O)Nc1cccc2c1O[C@@H](CN(C)S(C)(=O)=O)[C@H](C)CN(C)C2=O,.,.,.,0
CN(C(=O)Cn1c(Cl)nc2c1c(=O)n(C)c(=O)n2C)C1CCS(=O)(=O)C1 (stereo not given),83*,-4,0,0
CCCOc1ccc(C(=O)CCC(=O)OCC(=O)Nc2cccc(S(N)(=O)=O)c2)cc1,-2,-6,49*,0
CCCOc1ccccc1/C=C1\SC(N)=NC1=O,1,44*,-5,0
Cc1ccc2nc(-c3ccc(O)cc3)oc2c1,-6,-2,32*,0
Cc1noc(C)c1S(=O)(=O)N(C)C[C@@H]1OCCCC[C@H](C)Oc2ccc(NC(=O)NC(C)C)cc2C(=O)N([C@H](C)CO)C[C@H]1C,2,.,.,1
O=C(C1CCCCC1)N1CC(=O)N2[C@H](CO)[C@H](c3ccc(C#CCc4ccccc4)cc3)[C@@H]2C1,.,.,.,0
CCN(CC)CCCNc1ccc2ncn3c4ccc(O)cc4c(=O)c1c23,33*,-43,-3,4
CCOC(=O)C1=CN(CC2CCCO2)C=C(C(=O)OCC)C1c1ccccc1C(F)(F)F (stereo not given),6,76*,-16,0
SMILES,ERAP1 inh,CaV13 FRET inh,PvdQ acylase,Xi reactivation
CCCCN1/C(=C/c2ccc3ccccc3[n+]2CC)Sc2ccccc21,.,.,-3,.
COCCNC(=O)C[C@H]1CC[C@@H]2[C@H](COc3ccc(NC(=O)c4cc(C)on4)cc3C(=O)N2C)O1,0,.,.,0
COc1ccc(C(C#N)c2nc3ccccc3nc2Cl)cc1 (stereo not given),0,-2,3,0
NC(=O)c1c(NC(=O)c2c(F)cccc2F)sc2c1CCN(Cc1ccccc1)C2,7,-2,-9,0
Cc1cc(C)nc(NS(=O)(=O)c2ccc(NC(=O)c3ccc(S(=O)(=O)N(C)C)cc3)cc2)n1,0,-2,5,0
COc1ccc(CN2C(=O)C(C)Nc3ncnc(N4CCN(c5ccccc5)CC4)c32)cc1 (stereo not given),1,63*!,-16,0
N=c1c(C(=O)NCCN2CCOCC2)cc2c(=O)n3ccccc3nc2n1CCCN1CCOCC1,37*,7,-4,0

# Bioassay records as filed in PubChem BioAssay.
